Reference: ChEMBL document CHEMBL3612036, “Design, Synthesis, and Cardioprotective Effects of N-Mercapto-Based Hydrogen Sulfide Donors” (J Med Chem, 2015)
Active and inactive are the calls of the source. The calls are words filed in the database; no cut-off is given here.

Experiments:
[1] = […] peak time for H2S release in pH 7.4 PBS buffer containing 10% THF incubated for 2 hrs at room temperature in presence of cysteine by methylene blue based UV-Vis spectrometry; format: physicochemical; details: pH 7.4, 2 h
How it was run: (§1)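 Donor (30 mM THF stock; 0.1 mM final) was added to PBS (pH 7.4, 50 mM)/THF 9:1 containing the stated thiol, at room temperature for 2 h. 1.0 mL aliquots were taken periodically into methylene blue cocktail (zinc acetate, N,N-dimethyl-p-phenylenediamine in HCl, FeCl3 in HCl) and reacted 15 min. Absorbance was read at 670 nm and H2S quantified against a Na2S calibration curve; peak concentration and peak time were recorded.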

Mus musculus [2] = experiment: Cardioprotective activity in C57BL6/J mouse model of myocardial ischemia/reperfusion assessed as reduction in infarct size per area-at-risk dosed through direct intracardiac injection at time of reperfusion by TTC staining method; format: functional, organism-based; details: Myocardium
How it was run: (§2)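 Male C57BL/6J mice, 10–12 weeks old, anesthetised with pentobarbital (50 mg/kg) plus ketamine (60 mg/kg). Left coronary artery occluded with PE-10 tubing for 45 min. Single intracardiac injection at reperfusion; vehicle 0.5% v/v THF in sterile saline. Reperfusion lasted 24 h, then area-at-risk and infarct measured by Evans blue/TTC staining. n = 6–17 per group.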

Mus musculus [3] = experiment: Cardioprotective activity in C57BL6/J mouse model of myocardial ischemia/reperfusion assessed as reduction in infarct size per area-at-risk at 100 ug/kg dosed through direct intracardiac injection at time of reperfusion by TTC staining method; format: functional; details: Myocardium; how it was run: as §2
H9c2 [4] = experiment: Cytoprotective activity against H2O2-induced cell damage in rat H9c2 cells assessed as reduction in mitochondrial membrane potential loss at 160 uM pre-incubated for 1 hr before H2O2 challenge for 5 hrs in presence of 480 uM cysteine by Rh123 dye based fluorescent microscopy; format: functional
How it was run: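 H9c2 cells were grown in high-glucose DMEM with 10% FBS at 37 °C, 5% CO2. They were pretreated 1 h with donor plus cysteine (480 μM), then given H2O2 (400 μM) for 5 h. Rh123 (10 mg/L) was added for 15 min at 37 °C. Fluorescence microscopy gave mean Rh123 intensity from four random fields.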

H9c2 [5] = experiment: Cytotoxicity against rat H9c2 cells assessed as reduction in cell viability at >80 uM incubated for 1 hr by CCK8 assay; format: cell-based; details: h9c2, 1 h
How it was run: (§3)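 H9c2 cells (high-glucose DMEM, 10% FBS, 37 °C, 5% CO2) were exposed 1 h to donor over 20–160 μM, either alone or with 480 μM cysteine, then washed twice with PBS. Viability was measured by CCK-8 (1:10 dilution, 3 h at 37 °C, absorbance 450 nm). The mean OD of 4 wells was expressed as % of control, in triplicate.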

H9c2 [6] = experiment: Cytoprotective activity against H2O2-induced cell damage in rat H9c2 cells at 160 uM pre-incubated for 1 hr before H2O2 challenge for 5 hrs in presence of 480 uM cysteine by LDH release assay; format: functional, cell-based
How it was run: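 H9c2 cells at about 70% confluence were preconditioned 1 h with donor plus cysteine (480 μM), then treated with H2O2 (400 μM) for 5 h. Extracellular LDH was measured in supernatant; intracellular LDH in lysate made with 2% Triton X-100 in DMEM. Kit reaction ran 10 min at room temperature, read at 490/600 nm. % release = extracellular/(extracellular+intracellular). Run 4 times.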

[7] = […] peak time for H2S release in pH 7.4 PBS buffer containing 10% THF incubated for 2 hrs at room temperature in presence of 1 mM GSH by methylene blue based UV-Vis spectrometry; format: physicochemical; details: pH 7.4, 2 h; how it was run: as §1
[8] = GSH-induced H2S release assessed as peak H2S level in pH 7.4 PBS buffer containing 10% THF incubated for 2 hrs at room temperature in presence of 1 mM GSH by methylene blue based UV-Vis spectrometry; format: physicochemical; details: pH 7.4, 2 h; how it was run: as §1
[9] = GSH-induced H2S release assessed as peak H2S level in pH 7.4 PBS buffer containing 10% THF incubated for 2 hrs at room temperature in presence of cysteine by methylene blue based UV-Vis spectrometry; format: physicochemical; details: pH 7.4, 2 h; how it was run: as §1
[10] = Induction of […] release in pH 7.4 PBS buffer containing 10% THF incubated for 2 hrs at room temperature in presence of 0.5 mM cysteine by methylene blue based UV-Vis spectrometry; format: physicochemical; details: pH 7.4, 2 h; how it was run: as §1
[11] = Induction of […] release in pH 7.4 PBS buffer containing 10% THF incubated for 2 hrs at room temperature in presence of 2 mM cysteine by methylene blue based UV-Vis spectrometry; format: physicochemical; details: pH 7.4, 2 h; how it was run: as §1
H9c2 [12] = experiment: Cytotoxicity against rat H9c2 cells assessed as reduction in cell viability at 160 uM in presence of 480 uM cysteine incubated for 1 hr by CCK8 assay; format: cell-based; details: h9c2, 1 h; how it was run: as §3
Mus musculus [13] = experiment: Effect on area-at-risk per left ventricle in C57BL6/J mouse model of myocardial ischemia/reperfusion at 50 and 100 ug/kg dosed through direct intracardiac injection at time of reperfusion by TTC staining method; format: organism-based, Heart left ventricle; details: in vivo, 0.1 mg/kg; how it was run: as §2
H9c2 [14] = experiment: Cytotoxicity against rat H9c2 cells assessed as reduction in cell viability at <40 uM incubated for 1 hr by CCK8 assay; format: cell-based; details: h9c2, 1 h; how it was run: as §3
H9c2 [15] = experiment: Cytoprotective activity against H2O2-induced cell damage in rat H9c2 cells at 480 uM incubated for 1 hr before H2O2 challenge for 5 hrs by CCK8 assay; format: functional, cell-based
How it was run: (§4)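 H9c2 cells (high-glucose DMEM, 10% FBS, 37 °C, 5% CO2) were preincubated 1 h with test agent, washed with PBS, then exposed to H2O2 (400 μM) for 5 h. Viability was read by CCK-8 (1:10 dilution, 3 h at 37 °C, absorbance 450 nm). The mean OD of 4 wells was expressed as % of control. Experiments were done in triplicate.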

H9c2 [16] = experiment: Cytoprotective activity against H2O2-induced cell damage in rat H9c2 cells at 160 uM incubated for 1 hr before H2O2 challenge for 5 hrs by CCK8 assay; format: functional, cell-based; how it was run: as §4

Row | Compound | Time [1] | Time [7] | Activity [8] | Activity [9] | also measured
1 | O=C(NSC(=O)c1ccccc1)c1ccccc1 | 55 min | 65 min | 51.2 µM | 55.8 µM | inhibition (Mus musculus [2]): Dose-dependent effect; inhibition in vivo at 0.1 mg/kg (Mus musculus [3]): 35%; Activity (H9c2 [4]): Active; Activity (H9c2 [5]): Toxic; Activity (H9c2 [6]): Active; Activity [10]: Not Active; Activity [11]: Active; Activity (H9c2 [12]): Non-toxic; Activity (Mus musculus [13]): Non-toxic; Activity (H9c2 [14]): Non-toxic
2 | COc1ccc(C(=O)SNC(=O)Nc2ccccc2)cc1 | 105 min | 120 min | 26.4 µM | 14.1 µM | 
3 | COc1ccccc1C(=O)SNC(=O)c1ccccc1 | 60 min | 80 min | 34 µM | 29 µM | 
4 | CC(=O)Oc1ccccc1C(=O)NSC(=O)c1ccccc1 | 60 min | 60 min | 44.5 µM | 35.1 µM | 
5 | Cc1ccc(C(=O)SNC(=O)Nc2ccccc2)cc1 | 105 min | 130 min | 20 µM | 16.5 µM | 
6 | O=C(Cc1ccccc1)SNC(=O)c1ccccc1 | 50 min | 60 min | 47.5 µM | 33.4 µM | 
7 | Cc1ccccc1C(=O)SNC(=O)c1ccccc1 | 60 min | 70 min | 19.8 µM | 29.4 µM | 
8 | O=C(NSC(=O)C1CCCCC1)c1ccccc1 | 65 min | 80 min | 68.2 µM | 48.1 µM | 
9 | O=C(NSC(=O)c1ccccc1)Nc1ccccc1 | 95 min | 110 min | 29.9 µM | 21.5 µM | 
10 | O=C(NSC(=O)c1ccc(F)cc1)Nc1ccccc1 | 75 min | 90 min | 18.5 µM | 18.8 µM | 
11 | CN(C)c1ccc(C(=O)SNC(=O)c2ccccc2)cc1 | 65 min | 80 min | 7.6 µM | 19.5 µM | 
12 | COc1cccc(C(=O)SNC(=O)c2ccccc2)c1 | 55 min | 80 min | 39.5 µM | 47 µM | 
13 | Cc1ccccc1C(=O)NSC(=O)c1ccccc1 | 55 min | 65 min | 57.6 µM | 51.4 µM | 
14 | N[C@@H](CS)C(=O)O |  |  |  |  | Activity (H9c2 [15]): inactive
15 | O=C(NSC(=O)C1CCCC1)c1ccccc1 | 60 min | 65 min | 49.9 µM | 40.9 µM | 
16 | Cc1ccc(NC(=O)NSC(=O)c2ccccc2)cc1 | 90 min | 130 min | 27.4 µM | 21.8 µM | 
17 | Cc1ccc(C(=O)SNC(=O)c2ccccc2)cc1 | 60 min | 60 min | 39.8 µM | 45.4 µM | 
18 | CC(C)C(=O)SNC(=O)c1ccccc1 | 65 min | 70 min | 58.4 µM | 40.7 µM | 

Row | Compound | Time [1] | Time [7] | Activity [8] | Activity [9] | also measured
19 | CCC(=O)NSC(=O)c1ccccc1 | 55 min | 60 min | 54.1 µM | 44.1 µM | 
20 | CCCC(=O)NSC(=O)c1ccccc1 | 60 min | 60 min | 58.3 µM | 45.9 µM | 
21 | CC(=O)NSC(=O)c1ccccc1 | 45 min | 50 min | 58.3 µM | 46.4 µM | 
22 | O=C(NSC(=O)c1ccccc1)c1ccc(F)cc1 | 55 min | 65 min | 43.3 µM | 38.5 µM | 
23 | Cc1cccc(C(=O)SNC(=O)c2ccccc2)c1 | 55 min | 65 min | 39.3 µM | 49.3 µM | 
24 | O=C(NSC(=O)c1ccc(Cl)cc1)Nc1ccccc1 | 95 min | 120 min | 24.9 µM | 18.2 µM | 
25 | O=C(NSC(=O)c1ccccc1)c1cccc(Cl)c1 | 60 min | 70 min | 29.9 µM | 25.2 µM | 
26 | O=C(NSC(=O)c1ccc(C(F)(F)F)cc1)c1ccccc1 | 45 min | 60 min | 28.1 µM | 48.3 µM | 
27 | COC(=O)c1ccc(C(=O)SNC(=O)c2ccccc2)cc1 | 50 min | 55 min | 36 µM | 38.8 µM | 
28 | CC(=O)SNC(=O)c1ccccc1 | 60 min | 70 min | 63.1 µM | 48.4 µM | 
29 | CC(C)(C)C(=O)SNC(=O)c1ccccc1 | 80 min | 90 min | 48.1 µM | 37.5 µM | 
30 | NC(=O)c1ccccc1 |  |  |  |  | Activity (H9c2 [16]): inactive
31 | O=C(NSC(=O)c1cccc(Cl)c1)c1ccccc1 | 50 min | 60 min | 31.3 µM | 49.4 µM | 
32 | O=C(NSC(=O)c1ccccc1)Nc1ccc(Cl)cc1 | 110 min | 120 min | 20.9 µM | 10.7 µM | 
33 | COc1ccc(C(=O)SNC(=O)c2ccccc2)cc1 | 60 min | 65 min | 46.8 µM | 41.8 µM | Activity (H9c2 [4]): Active; Activity (H9c2 [5]): Toxic; Activity (H9c2 [6]): Active; Activity (H9c2 [12]): Non-toxic; Activity (H9c2 [14]): Non-toxic
34 | O=C(N[C@@H](CS)C(=O)O)c1ccccc1 |  |  |  |  | Activity (H9c2 [16]): inactive
35 | CC(C(=O)SNC(=O)c1ccccc1)c1ccccc1 (stereo unspecified) | 60 min | 70 min | 55.6 µM | 48.2 µM | 
